The source of these data is ChEMBL document CHEMBL3877303 (J Med Chem, 2017).

Activity calls are given as the source filed them.

Data set [1] has as its target T1, BCR/ABL p210 fusion protein (Homo sapiens, UniProt A1Z199). As to the kind of experiment: Inhibition of BCR/ABL p210 fusion protein mediated signaling pathways assessed as reduction in ERK phosphorylation at T202/Y204 in human K562 cells at 0.01 to 3 uM measured after 2 hrs by immunoblotting. The class given is cell-based. A digest of the protocol: (§1)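 After an ice-cold PBS wash, cells were lysed in RIPA buffer (50 mM Tris pH 8.0) with protease and phosphatase inhibitors, and protein was quantified by BCA. Lysates were run on SDS-PAGE, transferred to PVDF and blocked in 5% milk/TBST. Phospho- and total proteins were probed by immunoblot with ECL detection; β-actin served as loading control.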
On the technique in general: A western blot detects proteins with antibodies after separation by electrophoresis.

Data set [2] concerns the target T2, Mast/stem cell growth factor receptor Kit (Homo sapiens, UniProt P10721). The experiment in a line: Inhibition of c-KIT mediated signaling pathways assessed as reduction in AKT phosphorylation at S473 in human GIST882 cells at 0.03 to 10 uM measured after 2 hrs by immunoblotting. The class given is cell-based. A digest of the protocol: as §1
A short description of data set [3]: Tmax in Sprague-Dawley rat at 10 mg/kg, po. The class given is ADME, organism-based. The note with it: in vivo. A digest of the protocol: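 Male Sprague-Dawley rats, 6-8 weeks old, fasted overnight, dosed iv or po. Jugular vein blood (~0.2 mL, heparin) sampled at 1 min to 8 h (iv) or 5 min to 24 h (po). Plasma separated by centrifugation at 2-8 °C and stored at -80 °C before analysis.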

The test system of the next data set is KU812 cell line. The experiment in a line: Induction of apoptosis in human KU812 cells assessed as cleavage of PARP at 0.1 to 3 uM by Western blot analysis. The class given is functional, cell-based. A digest of the protocol: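 Cells were treated with DMSO or serially diluted compound for the indicated periods. They were washed in ice-cold PBS and lysed in RIPA buffer with protease/phosphatase inhibitors, and protein was quantified by BCA. Lysates were resolved by SDS-PAGE, transferred to PVDF and blocked in 5% milk/TBST. Blots were probed for PARP and caspase-3, with β-actin as loading control, and detected by ECL.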

The target in data set [4] is T2, Mast/stem cell growth factor receptor Kit. As to the kind of experiment: Inhibition of c-KIT autophosphorylation at Y703 in human GISTT1 cells at 0.03 to 10 uM measured after 2 hrs by immunoblotting. The class given is cell-based. A digest of the protocol: as §1
Data set [5] has the same target. As to the kind of experiment: Inhibition of c-KIT mediated signaling pathways assessed as reduction in Stat3/5 phosphorylation at Y705/Y694 in human GISTT1 cells at 0.03 to 10 uM measured after 2 hrs by immunoblotting. The class given is cell-based. A digest of the protocol: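 GIST-T1 cells treated with DMSO or serially diluted compound for 2 h. Cells lysed in RIPA buffer with protease/phosphatase inhibitors, protein quantified by BCA, SDS-PAGE, PVDF transfer, milk block, primary/secondary antibodies, ECL detection; beta-actin loading control.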

Data set [6] concerns the target Platelet-derived growth factor receptor beta (Homo sapiens, UniProt P09619). The experiment in a line: Inhibition of Tel-fused PDGFR-beta (unknown origin) expressed in BAF3 cells assessed as growth inhibition measured after 72 hrs by CellTiter-Glo or CCK8 assay. The class given is cell-based. A digest of the protocol: (§2)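 BaF3 lines were made by retroviral transduction with kinase-fusion MSCV vectors packaged in HEK293T cells. Cells were selected with puromycin for 48 h, then selected again without IL-3 so growth depends on the introduced kinase. […] They were seeded at 1 to 2.5×10^4 cells/mL with compound dilutions and incubated 72 h. Viability was read by CellTiter-Glo luminescence or CCK-8 absorbance (450/655 nm), normalized to DMSO control; GI50 was curve-fitted from triplicate tests.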
For orientation: Cellular ATP, detected with luciferase, serves as a proxy for viable cell number.

Data set [7] has as its target T2, Mast/stem cell growth factor receptor Kit. The experiment in a line: Inhibition of c-KIT mediated signaling pathways assessed as reduction in AKT phosphorylation at S473 in human GISTT1 cells at 0.03 to 10 uM measured after 2 hrs by immunoblotting. The class given is cell-based. A digest of the protocol:
as §1

The nature of data set [8]: Half life in Sprague-Dawley rat at 1 mg/kg, iv. The class given is ADME, organism-based. The note with it: in vivo. A digest of the protocol: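 Male Sprague-Dawley rats aged six to eight weeks were fasted overnight and then dosed iv or orally. Blood (~0.2 mL) was drawn from the jugular vein into heparin and kept on ice. Sampling was at 1 min to 8 h for iv and 5 min to 24 h for oral. Plasma was separated by centrifugation at 2-8 °C and stored at -80 °C until analysis.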

A further data set relates to MEG-01. As to the kind of experiment: Induction of apoptosis in human MEG01 cells assessed as increase in cleaved caspase-3 level at 0.1 to 3 uM by Western blot analysis. The class given is functional, cell-based.
Another data set concerns K562. The experiment in a line: Antiproliferative activity against human K562 cells xenografted in nu/nu mouse administered daily via oral gavage measured 28 days post compound treatment by Ki-67 staining based assay. The class given is functional, cell-based. A digest of the protocol: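 K562 xenograft tumors were taken after daily oral dosing. Tissue was fixed in 10% neutral-buffered formalin, paraffin-embedded and cut into 6-micron sections. […] Detection used DAB with a hematoxylin counterstain.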
A general note: In xenograft studies the graft and the host belong to different species.

Data set [9] has as its target T2, Mast/stem cell growth factor receptor Kit. The note with it: BaF3.
Data set [10] concerns the target T1, BCR/ABL p210 fusion protein. As to the kind of experiment: Inhibition of BCR/ABL p210 fusion protein mediated signaling pathways assessed as reduction in ERK phosphorylation at T202/Y204 in human KU812 cells at 0.01 to 3 uM measured after 2 hrs by immunoblotting. The class given is cell-based. A digest of the protocol: as §1
Data set [11] is described as follows: Anticancer activity against human GISTT1 cells xenografted in nu/nu mouse assessed as tumor growth inhibition at 100 mg/kg, po administered daily via oral gavage measured 21 days post compound treatment relative to vehicle-treated control. The note with it: 504 h, read-out: GI.
Another data set relates to BaF3. The experiment in a line: Inhibition of BCR/ABL p210 fusion protein Y253H mutant (unknown origin) expressed in BAF3 cells assessed as growth inhibition measured after 72 hrs by CellTiter-Glo or CCK8 assay. The note with it: Homo sapiens. The class given is cell-based. A digest of the protocol: as §2
Data set [12] is described as follows: Antiproliferative activity against human MEG01 cells measured after 72 hrs by CellTiter-Glo or CCK8 assay. The class given is functional. The note with it: MEG-01, 72 h.
The nature of data set [13]: Cell cycle arrest in human GISTT1 cells assessed as accumulation at G0/G1 phase at 1 uM after 24 hrs by propidium iodide/RNase staining based flow cytometry. The class given is functional. A digest of the protocol: (§3)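 Cells were exposed to serially diluted compound, then fixed in cold 70% ethanol overnight at -20 °C. They were stained with PI/RNase buffer for DNA-content cell-cycle analysis.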

Data set [14] in a line: Cell cycle arrest in human MEG01 cells assessed as accumulation at G0/G1 phase at 1 uM after 24 hrs by propidium iodide/RNase staining based flow cytometry. The class given is functional. The note with it: MEG-01. A digest of the protocol: as §3
Data set [15] deals with T2, Mast/stem cell growth factor receptor Kit. The note with it: GISTT1, 1 uM.
The target is the same in data set [16]. The note with it: 1 uM.
A short description of data set [17]: Cell cycle arrest in human KU812 cells assessed as accumulation at G0/G1 phase at 1 uM after 12 hrs by propidium iodide/RNase staining based flow cytometry. The class given is functional. A digest of the protocol: as §3
Data set [18] has as its target T2, Mast/stem cell growth factor receptor Kit. The note with it: GISTT1, 1 uM. This is another data set of the same source.
Data set [19] shares this target. The note with it: GISTT1, 1 uM. The source holds these as a separate data set.
The target is the same in data set [20]. The note with it: GISTT1, 1 uM. This is another data set of the same source.

T2 sequence (P10721 whole entry): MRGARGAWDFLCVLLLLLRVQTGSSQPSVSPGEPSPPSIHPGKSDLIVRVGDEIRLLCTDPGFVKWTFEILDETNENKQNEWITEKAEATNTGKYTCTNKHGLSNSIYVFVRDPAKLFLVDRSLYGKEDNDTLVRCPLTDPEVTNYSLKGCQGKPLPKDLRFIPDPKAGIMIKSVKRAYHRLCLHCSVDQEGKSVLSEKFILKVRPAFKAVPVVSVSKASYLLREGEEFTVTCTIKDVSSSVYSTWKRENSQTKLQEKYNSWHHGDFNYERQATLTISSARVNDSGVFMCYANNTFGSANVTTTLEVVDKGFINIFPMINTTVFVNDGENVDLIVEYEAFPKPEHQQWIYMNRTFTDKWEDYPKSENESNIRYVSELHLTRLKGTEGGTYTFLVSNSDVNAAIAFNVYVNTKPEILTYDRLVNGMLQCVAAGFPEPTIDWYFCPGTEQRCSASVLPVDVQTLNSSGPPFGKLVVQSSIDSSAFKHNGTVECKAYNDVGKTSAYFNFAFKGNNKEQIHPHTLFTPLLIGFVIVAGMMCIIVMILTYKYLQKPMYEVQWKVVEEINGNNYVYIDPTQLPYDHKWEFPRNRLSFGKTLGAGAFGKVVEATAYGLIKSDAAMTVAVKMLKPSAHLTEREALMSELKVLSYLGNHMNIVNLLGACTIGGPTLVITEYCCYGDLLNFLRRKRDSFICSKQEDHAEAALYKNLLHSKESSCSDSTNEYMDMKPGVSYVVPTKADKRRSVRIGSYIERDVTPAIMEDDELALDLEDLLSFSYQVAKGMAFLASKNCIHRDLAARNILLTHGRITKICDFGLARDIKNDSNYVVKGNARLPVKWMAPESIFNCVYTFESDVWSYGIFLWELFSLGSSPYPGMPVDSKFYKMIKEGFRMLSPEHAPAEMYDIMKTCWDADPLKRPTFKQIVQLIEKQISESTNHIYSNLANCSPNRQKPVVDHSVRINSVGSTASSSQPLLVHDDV
T1 sequence (A1Z199 1-97): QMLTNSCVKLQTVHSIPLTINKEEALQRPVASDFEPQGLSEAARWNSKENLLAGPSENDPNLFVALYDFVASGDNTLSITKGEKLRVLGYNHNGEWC
Sequence of Platelet-derived growth factor receptor beta (P09619 whole entry, the tested form may be a part): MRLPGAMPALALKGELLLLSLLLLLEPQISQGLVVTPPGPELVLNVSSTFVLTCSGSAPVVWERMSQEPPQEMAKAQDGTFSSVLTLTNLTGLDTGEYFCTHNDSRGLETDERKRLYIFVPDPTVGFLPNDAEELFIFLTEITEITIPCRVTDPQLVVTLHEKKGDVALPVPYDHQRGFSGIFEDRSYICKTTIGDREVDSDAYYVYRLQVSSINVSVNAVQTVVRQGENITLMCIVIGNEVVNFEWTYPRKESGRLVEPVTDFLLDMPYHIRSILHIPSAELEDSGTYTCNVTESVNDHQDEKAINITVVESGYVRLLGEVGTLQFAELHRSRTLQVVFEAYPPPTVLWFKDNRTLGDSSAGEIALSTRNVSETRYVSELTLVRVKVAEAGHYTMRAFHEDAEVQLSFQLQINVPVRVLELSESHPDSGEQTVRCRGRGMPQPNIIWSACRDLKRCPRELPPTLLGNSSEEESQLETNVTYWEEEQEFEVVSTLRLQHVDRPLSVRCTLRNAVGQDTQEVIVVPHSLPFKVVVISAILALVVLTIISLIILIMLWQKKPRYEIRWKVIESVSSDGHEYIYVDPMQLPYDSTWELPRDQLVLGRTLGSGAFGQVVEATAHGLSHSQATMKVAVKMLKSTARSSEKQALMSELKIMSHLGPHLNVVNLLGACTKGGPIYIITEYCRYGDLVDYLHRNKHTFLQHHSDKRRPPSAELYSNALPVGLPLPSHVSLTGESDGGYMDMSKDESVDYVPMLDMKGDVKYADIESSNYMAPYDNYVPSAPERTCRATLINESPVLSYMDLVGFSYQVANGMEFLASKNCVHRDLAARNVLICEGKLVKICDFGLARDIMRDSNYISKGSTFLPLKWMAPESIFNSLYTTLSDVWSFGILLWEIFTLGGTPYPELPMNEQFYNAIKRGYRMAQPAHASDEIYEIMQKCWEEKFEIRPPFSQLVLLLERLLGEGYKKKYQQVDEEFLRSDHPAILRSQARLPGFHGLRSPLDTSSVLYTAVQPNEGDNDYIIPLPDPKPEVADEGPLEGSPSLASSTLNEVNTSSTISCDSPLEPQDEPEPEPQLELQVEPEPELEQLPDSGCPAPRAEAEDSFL

For `Cc1ccc(C(=O)N2CCC(Oc3cc(NC(=O)c4ccc(CN5CCN(C)CC5)c(C(F)(F)F)c4)ccc3C)CC2)cn1`, the inhibition result in data set [1], in [2], in data set [4], in data set [5], in data set [7] and in [10] was “Active” each time. Further, the Tmax in [3] amounted to 6 h. The result in the data set with KU812 cell line and in the data set with MEG-01 was Active. Further, the GI50 stood at 14 nM in data set [6], 149 nM in data set [9], 1670 nM with BaF3 and 20 nM in data set [12]. Further, the half-life in [8] is 2.47 h. In addition, the Activity entry with K562 is “Dose-dependent effect”. In [11], the inhibition in vivo at 100 mg/kg is 46.5%.
As for `Cc1ccc(NC(=O)c2ccc(CN3CCN(C)CC3)cc2)cc1Nc1nccc(-c2cccnc2)n1` [IMATINIB], the result in [13], in data set [14] and in [17] was Active. Also, the inhibition entry in data set [15], in [16], in data set [18], in [19] and in [20] was “Active” throughout.

In general, Tmax refers to the time from dosing to the highest level. A word on the GI50: it is the concentration giving 50% growth inhibition. For orientation: half-life means the time needed for the level to fall by half in the phase considered. Read a low half-life as fast loss.
